ARFGAP1 inhibitor – rat ARFGAP1 inhibition | Q62848 | Arfgap1-stimulated ARF1 GTP hydrolysis, GDP FP detection | inhibition, % at 16.5 µM | 0.26% of 360,000 active | AID 651572;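 active = inhibition above a per-plate limit, mean inhibition of low control wells plus 3 SD, cut at about 25% in these data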;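 note: 0% = DMSO wells with enzyme and 100% = wells lacking Arfgap1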
Target sequence (Q62848 1-136 limits assumed): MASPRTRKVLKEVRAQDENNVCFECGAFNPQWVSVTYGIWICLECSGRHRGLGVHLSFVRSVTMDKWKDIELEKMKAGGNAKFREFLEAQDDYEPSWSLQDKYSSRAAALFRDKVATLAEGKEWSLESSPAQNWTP
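Material: truncated rat Arfgap1 GAP domain; Incubation: compound-enzyme preincubation 20 min, reaction 120 min, detection 60 min, 25 °C; Read-out: percent inhibition of Arfgap1-stimulated GTP hydrolysis; Technique: FP, GDP Alexa 633 tracer displaced from anti-GDP antibody, 620/688 nm; Controls: No-Arfgap1 wells (100%) versus DMSO full-reaction wells (0%); Replication: single well per compound.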
DDE Tn7 FP inh – disrupts Tn7 cyclic peptide binding to fibrin D-Dimer-E complex. P02675. FP displacement of FITC-Tn7 peptide from fibrin DD(E); 0% = median of compound wells per plate. inhibition, % at 8.3 µM. 0.13% of 370,000 active. AID 720508;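 active = inhibition above the mean of compounds falling within the control limits plus 3 SD of them, cut at about 14% in these data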;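 note: 0% = plate median of compound wells and 100% = 10 µM Aha-Tn7 peptide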
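Assay system: human fibrin DD(E) protein / Input: 2 µM fibrin DD(E) / Benchmarks: high control of 10 µM Aha-Tn7 peptide / Measured by: fluorescence polarization of the labelled Tn7 tracer / Medium: Tris buffer with calcium and detergent, pH 7.8 / Timing: 10 min compound pre-incubation, 3 h probe incubation at room temperature / Repeats: one replicate per compound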
ASAP1 inh – blocks human ASAP1-stimulated Arf1 GTP hydrolysis; Q9ULH1; GDP FP detection; inhibition, % at 16.5 µM; 0.19% of 360,000 active; AID 624377; in the data active = inhibition above about 25%;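 note: 0% = vehicle with enzyme and substrate and 100% = no enzyme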
Target sequence (Q9ULH1 325-724 limits assumed): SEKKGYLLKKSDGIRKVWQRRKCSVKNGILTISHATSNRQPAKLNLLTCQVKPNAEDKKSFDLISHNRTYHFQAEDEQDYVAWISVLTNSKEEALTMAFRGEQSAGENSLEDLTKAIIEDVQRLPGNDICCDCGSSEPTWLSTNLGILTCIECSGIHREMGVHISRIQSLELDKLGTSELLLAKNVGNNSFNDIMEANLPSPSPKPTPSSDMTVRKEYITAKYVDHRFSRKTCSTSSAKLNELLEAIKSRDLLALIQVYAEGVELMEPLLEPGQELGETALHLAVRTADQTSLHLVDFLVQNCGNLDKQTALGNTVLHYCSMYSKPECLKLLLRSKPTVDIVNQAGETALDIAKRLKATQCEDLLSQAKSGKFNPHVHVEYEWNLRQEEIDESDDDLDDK
DDE Tn6 FP inh – disrupts Tn6 cyclic peptide binding to fibrin D-Dimer-E complex; inhibition, % at 8.3 µM; AID 720509; 0.21% of 370,000 active; Fibrin DD(E) TRITC-Tn6 fluorescence polarization displacement;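 active = inhibition above a per-campaign cutoff: mean of compounds within control limits plus 3 SD, cut at about 15% in these data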;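 note: 0% = median of all compound wells on the plate and 100% = blocking peptide control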
ASAP1 GAP conf – confirmation of human ASAP1 inhibitors; shares compounds with ASAP1 inh; ASAP1-stimulated Arf1 GTPase, GDP fluorescence polarization; inhibition, % at 16.5 µM; 37% of 620 active; AID 624431;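 active = mean inhibition over triplicates exceeds the hit threshold derived for the earlier primary screening run, cut at about 25% in these data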
Starred values were filed as active, the others as inactive; . = no result shown; ! = a repeat was not active. Compounds with a hit are over-represented: about 0.74% of the library has one in this group of screens.

SMILES	ARFGAP1 inhibitor	DDE Tn7 FP inh	ASAP1 inh	DDE Tn6 FP inh	ASAP1 GAP conf
CCCc1nc2ccc(NC(C)=O)cc2c(=O)n1Cc1ccc(Cl)cc1	9	2	28*	1	14
Cn1cc(SCC(=O)NC2CCCC2)c2ccccc21	-2	4	4	2	.
CC1=C(C(N)=O)S(=O)(=O)c2ccccc21	10	-5	3	-2	.
CC(C)(C)c1ccc(-c2nnc3sc(COc4ccccc4)nn23)cc1	.	6	.	5	.
O=S1(=O)c2c(NCc3ccco3)cccc2Oc2ccccc2CN1Cc1cn(Cc2cccc(F)c2)nn1	.	-6	.	-4	.
Cc1ccc(-c2[nH]nc(N)c2N=Nc2ccccc2C)cc1	19	-3	27*	-5	20
CCCN(CCC)C(=O)c1ccc2c(=O)n(Cc3ccco3)c(=S)[nH]c2c1	-2	0	12	5	.
CC(NC(=O)c1ccc(CS(=O)(=O)c2ccc(Cl)cc2)o1)c1ccc2c(c1)OCCO2 (stereo unspecified)	5	-5	27*	0	3
O=C1C=CC(=O)N1c1cccc2cccnc12	3	-6	25*	0	3
COc1cccc(C(=O)Nc2ccccc2N2CCCC2)c1	-4	7	0	-4	.
O=C(COC(=O)C1CC2CCCC(C1)C2=O)NC1CCCCC1 (stereo unspecified)	7	-9	26*	-2	-3
O=C(O)COc1ccccc1/C=N/NC(=O)Cc1csc(Nc2cccc(C(F)(F)F)c2)n1	22	-8	37*	-18	6
COc1ccc(-c2cc3ccccc3oc2=O)cc1NC(=O)c1ccc(Br)o1	14	4	12	13	.
Cc1ccsc1C(=O)OCC(=O)NC1CCCCC1	-1	-5	29*	-6	6
CC(C)[C@H](NC(=O)OCc1ccccc1)C(=O)OCC(=O)NC1(C#N)CCCC1	-5	15*	-8	14	.
CCOC(=O)c1sc(Nc2nc3c(OC)cccc3s2)nc1C	1	4	25*	-1	14
COc1cc2nc(NCCCN3CCN(C)CC3)n3nc(-c4ccccc4)nc3c2cc1OC	16	-7	36*	-37	24
CCN1C[C@@H]2[C@@H]3C(=O)N(Cc4ccccc4)C(=O)[C@@H]3[C@](Cc3ccccc3)(C1=O)N2C(=O)c1ccc(Cl)cc1	7	-6	56*	-2	1
COCCCNC(=O)C[C@H]1C[C@@]2(C(=O)OC)C(=C[C@H](COCc3ccccc3)O[C@@H]2C)N(Cc2ccc(Cl)cc2Cl)C1=O	.	-1	.	2	.
Nc1cc(=O)[nH]c(SCC(=O)Nc2cc(Cl)cc(Cl)c2)n1	-5	-7	7	-3	.
CCC(=O)c1ccc(OC(=O)C2CCN(C3=NS(=O)(=O)c4ccccc43)CC2)cc1	-3	-2	27*	-3	9
COC1=CC(=O)c2nc(Cl)ccc2C1=O	9	-8	38*	-12	17
Cc1nn(Cc2ccccc2)c(C)c1NC(=O)CSc1nc(-c2ccccc2)nc2c1cnn2-c1ccccc1	-5	-8	4	-6	.
OCCOCCn1c(C(CO)Nc2nc(-c3cccc(Br)c3)cs2)nc2ccccc21 (stereo unspecified)	8	3	10	-4	.
Cc1nn(-c2ccccc2)c2sc(C(=O)NC3CCCCCCC3)cc12	.	-2	.	-6	.
SMILES	ARFGAP1 inhibitor	DDE Tn7 FP inh	ASAP1 inh	DDE Tn6 FP inh	ASAP1 GAP conf
Cc1c(C2Nc3ccccc3NC3=C2C(=O)CC(C)(C)C3)cnn1C (stereo unspecified)	-2	15*	5	2	.
C=CCN1[C@H](Cc2ccccc2)COc2cccc(N3CCCC3)c2S1(=O)=O	.	-4	.	-1	.
O=C(COC(=O)c1cnccn1)NC1CCCc2ccccc21 (stereo unspecified)	-6	-4	48*	5	4
O=C(Nc1ccc(CSc2ccccc2)cc1)c1ccco1	3	0	25*	4	7
Cc1ccccc1NC(=O)c1cccc(N2C(=O)C3C4CC(C(Br)C4Br)C3C2=O)c1 (stereo unspecified)	8	0	28*	3	6
CCc1ccc(CCOc2ccc(CC3SC(=O)NC3=O)cc2)nc1 (stereo unspecified)	12	-3	25*	-9	3
CCN1CCN(Cc2ccc(NC(=O)c3cc(NC(=O)c4cc5cccc(OC)c5o4)cc(OC)c3)cc2C(F)(F)F)CC1	20	10	29*!	2	49*
CN(C(=O)COc1ccc2ccc(=O)oc2c1)C1CCS(=O)(=O)C1 (stereo unspecified)	5	0	28*	0	6
Cc1cc(/C=N/NC(=O)Cn2c3ccccc3c(=O)c3ccccc32)c(C)n1-c1ccccc1	20	-15	25*	-2	7
O=C1CCCc2c1cc(C(=O)O)c(=O)n2-c1ccccc1	-2	-5	9	-8	.
O=C(COc1ccc(/C=N/NC(=O)c2cc3ccccc3o2)cc1Br)Nc1ccccc1	17	-9	75*	3	84*
CC(=O)NCCNc1nc2cc(-c3cccc(C(F)(F)F)c3)sc2c(=O)n1C	4	5	-3	1	.
Cc1ccc(NC(=O)CSc2ncccc2C(=O)Oc2cccc([N+](=O)[O-])c2)cc1Cl	7	-1	44*	6	39*
COc1ccc(/C=C2/Sc3ccc(C(=O)NCCCN4CCOCC4)cc3NC2=O)cc1OC	17	-5	32*	-16	89*
C#CCOCCOCCOCCNc1nc(N2CCN(C(=O)[C@H](CCCCN)n3cc([C@@H](N)C(C)CC)nn3)CC2)nc(N2CCN(C(=O)[C@H](CCCCN)n3cc([C@@H](N)C(C)CC)nn3)CC2)n1 (stereo partly specified)	.	-1	.	-5	.
Cc1ccc(N(C)S(=O)(=O)c2ccc3[nH]cc(C(=O)NCCCN4CCOCC4)c(=O)c3c2)cc1C	-5	2	30*	5	5
O=C1OCC(c2ccccc2)=C1c1ccccc1	1	5	-9	4	.
CCOc1cccc(N(C(=O)CNC(=O)c2ccco2)C(C(=O)NCC2CCCO2)c2ccccc2)c1 (stereo unspecified)	4	-4	25*	-1	1
Cc1cc(C)c2c(c1)NC(C(=O)O)C1CC=CC21 (stereo unspecified)	30*	5	38*	4	35*
O=C(Nc1ccc(Nc2ccncc2)cc1)c1ccc(Nc2ccnc3ccc([N+](=O)[O-])cc23)cc1	77*	-2	46*	12	75*
O=C1CCC[C@H]2C[C@H](NCc3cccnc3)CC[C@]23CCCN13	.	-1	.	6	.
CCCCN1C(=O)N2Cc3ccccc3C2CS1(=O)=O (stereo unspecified)	.	-1	.	1	.
Cc1nc(SCC(=O)Nc2c(C)nn(C)c2C)c2cnn(-c3ccccc3)c2n1	6	-5	25*	7	5
O=C(Nc1ccc(-c2cnco2)cc1)c1ccc(F)cc1F	-6	11	-3	-3	.
